# From PubChem
# PAFAH1B3 FP inh = inhibitors of human PAFAH1B3 | Q15102 | recombinant PAFAH1B3, FP-rhodamine probe, fluorescence polarization | inhibition, % at 3.39 µM | 340,000 tested, 0.28% active | AID 492972;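 active = inhibition above the screen-wide average of all tested compounds plus 3 SD, cut at about 25% in these data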;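 note: 0% = enzyme with DMSO only and 100% = wells lacking PAFAH1B3 protein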
# Target sequence (Q15102 whole entry, looked up): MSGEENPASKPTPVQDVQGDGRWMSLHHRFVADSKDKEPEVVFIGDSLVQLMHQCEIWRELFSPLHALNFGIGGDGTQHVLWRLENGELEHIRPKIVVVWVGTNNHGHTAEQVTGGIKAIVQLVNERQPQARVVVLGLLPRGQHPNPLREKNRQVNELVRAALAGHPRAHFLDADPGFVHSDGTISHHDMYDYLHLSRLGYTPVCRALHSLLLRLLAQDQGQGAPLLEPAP
# IMP-1 inhibitor = blocks Pseudomonas aeruginosa IMP-1 metallo-beta-lactamase; 290,000 tested, 0.45% active; inhibition, % at 5.6 µM; purified IMP-1, nitrocefin hydrolysis, epi-absorbance fluorescence;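 active = inhibition above the mean plus 3 SD of all compounds in the same screening run, cut at about 4.5% in these data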;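 note: 0% = IMP-1 with DMSO and 100% = DMSO wells lacking enzyme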
#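 Assay system: purified IMP-1; Quantity: IMP-1 0.2 nM before substrate addition; Medium: HEPES buffer pH 7.1 with ZnSO4 and Brij 35; Incubation: 15 min enzyme–compound preincubation, then 25 min nitrocefin reaction, 25 °C; Signal: fluorescence quenching readout, ex 480/em 530 nm; Controls: DMSO with and without IMP-1; Repeats: singlicate testing.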
# pPAFAH inh = pPAFAH (human) enzyme inhibition; 330,000 tested, 1.5% active; inhibition, % at 3.39 µM; Q13093; recombinant pPAFAH, FP-rhodamine probe fluorescence polarization;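 active = inhibition above the mean inhibition across the screen plus 3 SD, cut at about 25% in these data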;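 note: inhibitors block binding of the rhodamine activity-based probe so polarization drops; 0% = enzyme with DMSO and 100% = wells lacking pPAFAH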
# PAFAH1B2 FP inh = PAFAH1B2 (human) inhibition; AID 492953; 340,000 tested, 1.2% active; recombinant PAFAH1B2, FP-rhodamine activity probe, fluorescence polarization; P68402; inhibition, % at 3.39 µM;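 active = inhibition above the mean of all tested compounds plus 3 SD, cut at about 24% in these data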;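 note: 0% = enzyme with DMSO and 100% = wells lacking PAFAH1B2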
# Target sequence (P68402 whole entry, looked up): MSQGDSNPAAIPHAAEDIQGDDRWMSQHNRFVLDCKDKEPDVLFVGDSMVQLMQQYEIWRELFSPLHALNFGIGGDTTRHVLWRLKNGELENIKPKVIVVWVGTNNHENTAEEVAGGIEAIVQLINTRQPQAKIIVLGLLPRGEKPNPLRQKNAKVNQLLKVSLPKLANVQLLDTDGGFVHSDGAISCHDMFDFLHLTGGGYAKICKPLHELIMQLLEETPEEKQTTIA
# VIM-2 inh = inhibitors of Pseudomonas aeruginosa VIM-2 metallo-beta-lactamase; purified VIM-2, nitrocefin hydrolysis, epi-absorbance fluorescence; inhibition, % at 5.6 µM; AID 1527; 290,000 tested, 0.89% active;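 active = inhibition above the mean of all tested compounds plus 3 SD, cutoff set per screening run, cut at about 7.5% in these data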;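 note: red hydrolysis product quenches plate fluorescence so inhibitors raise well fluorescence; 0% = enzyme with DMSO and 100% = DMSO without enzyme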
# PAFAH2 inh = inhibitors of human PAFAH2; recombinant PAFAH2, FP-rhodamine activity probe, fluorescence polarization; inhibition, % at 3.39 µM; 340,000 tested, 0.99% active; AID 492956;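 active = inhibition above the mean over all tested compounds plus 3 SD, cut at about 30% in these data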;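 note: inhibitors block probe labeling of enzyme so polarization drops; 0% = enzyme with DMSO and 100% = wells lacking PAFAH2 protein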
# PAFAH2 FP conf = confirmation of human PAFAH2 inhibitors | shares compounds with PAFAH2 inh | recombinant PAFAH2, FP-rhodamine activity probe, fluorescence polarization | inhibition, % at 3.39 µM | 2,300 tested, 65% active;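 active = mean inhibition over three repeats above a set limit taken from the earlier primary screen, cut at about 30% in these data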;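 note: inhibitor blocks binding of rhodamine activity probe so polarization falls; 0% = enzyme with DMSO and 100% = wells lacking PAFAH2 protein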
# The depositor's hits bear a star; / = no result given. Rows were chosen to be rich in hits. Some 3.6% of all compounds tested hit in one or more screens of this group.
SMILES,PAFAH1B3 FP inh,IMP-1 inhibitor,pPAFAH inh,PAFAH1B2 FP inh,VIM-2 inh,PAFAH2 inh,PAFAH2 FP conf
COc1ccccc1C(=O)COC(=O)CN1C(=O)C2CC=CCC2C1=O (configuration not stated),8,/,1,1,/,3,/
O=C(OCCC12CC3CC(CC(C3)C1)C2)c1ccc(NCc2cc(O)ccc2O)cc1,5,/,/,5,/,75*,66*
CC(C)C(=O)N(c1cc2sc(=O)oc2c2ccccc12)S(=O)(=O)c1cccs1,10,-2,13,3,-1,32*,26
Nc1cc(C(=O)OCC(=O)NCc2ccco2)ccc1Cl,0,-1,16,1,-2,36*,30*
CCCc1cc(C(=O)OC)c(NC(=O)CCCC(=O)O)s1,-1,-6,6,2,-5,-3,/
C=CCn1c(Cc2nc3ccccc3[nH]2)n[nH]c1=S,0,-6,-3,6,-6,5,/
CCN(CC(=O)Nc1c(F)cccc1F)C(=O)C1COc2ccccc2O1 (configuration not stated),3,/,-5,1,/,-9,/
O=C(COC(=O)c1ccc(-n2cnnn2)cc1)Nc1cc(Cl)ccc1F,-4,/,-5,-1,/,34*,28
CN(C(=O)COC(=O)/C=C/c1cccs1)C1CCCCC1,1,/,2,0,/,75*,73*
COc1ccc(CCNC(=O)COC(=O)CSc2ccc(C(N)=O)cc2[N+](=O)[O-])cc1OC,0,/,/,0,/,-4,/
Cc1ccc(S(=O)(=O)N2CCOCC2)cc1NC(=O)COC(=O)/C=C/c1ccco1,10,/,6,5,/,46*,45*
COc1ccc(C(=O)Oc2ccc(Br)cc2C(=S)N2CCOCC2)cc1,8,-1,18,2,0,52*,36*
O=C(CSc1cccc[n+]1[O-])C12CC3CC(CC(C3)C1)C2,4,-3,7,6,-1,48*,46*
COc1cc(NC(=O)CSc2nc3c(c(=O)n(C)c(=O)n3C)n2C)cc(OC)c1,1,-5,1,1,-3,1,/
CC1(C)CC(=O)C=C(Nc2ccc(Cl)c(Br)c2)C1,-4,-2,5,1,-2,6,/
COc1ccc(C(=O)NCCS(=O)(=O)N2CCCC2)cc1,3,/,3,3,/,-1,/
Cc1ccc(C2CC(=O)N3CN(c4ccc(Br)cc4)CSC3=C2C#N)o1 (configuration not stated),6,1,56*,4,0,32*,9
O=C(COC(=O)C1CC1)NCc1ccc(Cl)cc1Cl,4,/,5,5,/,64*,46*
Cc1ccccc1CC(=O)N1CCN(S(=O)(=O)c2cccs2)CC1,9,-3,9,-2,-1,0,/
O=C(NN1C(=O)C2C3C=CC(C3)C2C1=O)c1ccccc1 (configuration not stated),-3,-3,2,3,-3,-1,/
CC(=O)c1sc(NC(=O)CN2C(=O)C3CC=CCC3C2=O)nc1-c1ccccc1 (configuration not stated),4,/,3,7,/,9,/
O=C(COC(=O)c1cccc(OC(F)F)c1)NC1CCCC1,7,-4,24,0,-1,52*,40*
Cc1ccc(SCCNC(=O)c2ccc(C)c([N+](=O)[O-])c2)cc1,5,0,5,22,-1,1,/
O=C(COc1ccc(Cl)cc1)NCc1nnc2c3ccccc3c(-c3ccccc3)nn12,11,-1,5,1,0,0,/
CC(=O)Nc1ccc2c(O)cc(S(=O)(=O)O)cc2c1,12,/,/,7,/,-2,/
N#Cc1cccc(NC(=O)COC(=O)c2ccccc2Sc2ccccc2C#N)c1,-2,-1,-8,-6,-2,45*,39*
Cc1ccc(C)c(S(=O)(=O)c2c(C)cc(C)[nH]c2=O)c1,-10,-4,8,6,-1,1,/
CC(C)(C)c1ccc(OC(=O)N2CCOCC2)cc1,2,-1,21,-5,-2,30*,38*
